Measurements taken from ChEMBL document CHEMBL2384977, “Synthesis and biological evaluation of novel styryl benzimidazole derivatives as probes for imaging of neurofibrillary tangles in Alzheimer's disease” (Bioorg Med Chem, 2013).

Key:
[1] = target: Microtubule-associated protein tau (Homo sapiens, UniProt P10636); test: Binding affinity to recombinant human tau (441 amino acid residues) aggregates expressed in Escherichia coli assessed as apparent dissociation constant after 30 mins by fluorescence spectroscopic analysis; conditions: read-out: Kd(app)
How it was run: (§1)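 Tau: human 441-aa tau expressed in E. coli, aggregated at 1 mg/mL in MES buffer pH 6.8 with 0.1 mg/mL heparin, 37 °C for 3 days with shaking. Abeta1-42 aggregated at 0.25 mg/mL in PBS pH 7.4, 37 °C for 42 h with shaking. Aggregates at final 10 µg/mL were incubated with ligand (final 0.02–10 µM) for 30 min at room temperature. Apparent Kd was taken from fluorescence saturation curves at ex 440 nm, em 510 nm (tau) or em 480 nm (Abeta). Mean ± SEM of six independent experiments.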

[2] = species: Homo sapiens; test: Selectivity ratio of Kd(app) for amyloid beta (1 to 42) (unknown origin) aggregates to Kd(app) for recombinant human tau (441 amino acid residues) aggregates
How it was run: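 Human 441-aa tau, expressed in E. coli, was aggregated at 1 mg/mL (MES pH 6.8, 0.1 mg/mL heparin, 37 °C, 3 days, shaking). Aβ1–42 was aggregated at 0.25 mg/mL (PBS pH 7.4, 37 °C, 42 h). Aggregates were incubated 30 min at room temperature with ligand, and fluorescence read at ex 440 nm, em 510 nm (tau) or 480 nm (Aβ). Apparent Kd came from saturation curves over six independent experiments, and the ratio is Kd(Aβ)/Kd(tau).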

[3] = target: Amyloid-beta precursor protein (Homo sapiens, UniProt P05067); test: Binding affinity to amyloid beta (1 to 42) (unknown origin) aggregates assessed as apparent dissociation constant after 30 mins by fluorescence spectroscopic analysis; conditions: read-out: Kd(app); how it was run: as §1
[4] = system: Brain; test: Biodistribution in ddY mouse brain at 13.2 to 20.6 kBq, iv measured at 60 mins by gamma counting analysis; assay type: ADME, organism-based; conditions: in vivo, 1 h
How it was run: (§2)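 Male ddY mice, 5 weeks old, received the 125I-labelled tracer (13.2–20.6 kBq) intravenously in the tail vein, in 100 µL saline containing ethanol. Animals were sacrificed at 2, 10, 30 and 60 min. Tissue radioactivity is expressed as %ID/g, mean (SD) of 5 animals.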

[5] = system: Liver; test: Biodistribution in ddY mouse liver at 13.2 to 20.6 kBq, iv measured at 60 mins by gamma counting analysis; assay type: ADME, organism-based; conditions: in vivo, 1 h; how it was run: as §2
[6] = system: Intestine; test: Biodistribution in ddY mouse intestine at 13.2 to 20.6 kBq, iv measured at 10 mins by gamma counting analysis; assay type: ADME, organism-based; conditions: in vivo; how it was run: as §2
[7] = system: Blood; test: Biodistribution in ddY mouse blood at 13.2 to 20.6 kBq, iv measured at 10 mins by gamma counting analysis; assay type: ADME, organism-based; conditions: in vivo; how it was run: as §2
[8] = 1-Octanol-PBS buffer partition coefficient, log P of the compound at 0.37 MBq after 2 mins by gamma counting analysis; assay type: physicochemical
[9] = system: Brain; test: Biodistribution in ddY mouse brain at 13.2 to 20.6 kBq, iv measured at 10 mins by gamma counting analysis; assay type: ADME, organism-based; conditions: in vivo; how it was run: as §2
[10] = system: Stomach; test: Biodistribution in ddY mouse stomach at 13.2 to 20.6 kBq, iv measured per organ at 10 mins by gamma counting analysis; assay type: ADME, organism-based; conditions: in vivo
How it was run: (§3)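 Male ddY mice, 5 weeks old, were injected in the tail vein with the 125I tracer (13.2–20.6 kBq) in 100 µL saline containing ethanol. Sacrifice at 2, 10, 30 and 60 min. Stomach radioactivity is expressed as %ID per whole organ, mean (SD) of 5 animals.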

[11] = system: Liver; test: Biodistribution in ddY mouse liver at 13.2 to 20.6 kBq, iv measured at 10 mins by gamma counting analysis; assay type: ADME, organism-based; conditions: in vivo; how it was run: as §2
[12] = system: Spleen; test: Biodistribution in ddY mouse spleen at 13.2 to 20.6 kBq, iv measured at 30 mins by gamma counting analysis; assay type: ADME, organism-based; conditions: in vivo, 0.5 h; how it was run: as §2
[13] = system: Blood; test: Biodistribution in ddY mouse blood at 13.2 to 20.6 kBq, iv measured at 30 mins by gamma counting analysis; assay type: ADME, organism-based; conditions: in vivo, 0.5 h; how it was run: as §2
[14] = system: Spleen; test: Biodistribution in ddY mouse spleen at 13.2 to 20.6 kBq, iv measured at 2 mins by gamma counting analysis; assay type: ADME, organism-based; conditions: in vivo; how it was run: as §2
[15] = system: Liver; test: Biodistribution in ddY mouse liver at 13.2 to 20.6 kBq, iv measured at 2 mins by gamma counting analysis; assay type: ADME, organism-based; conditions: in vivo; how it was run: as §2
[16] = system: Spleen; test: Biodistribution in ddY mouse spleen at 13.2 to 20.6 kBq, iv measured at 10 mins by gamma counting analysis; assay type: ADME, organism-based; conditions: in vivo; how it was run: as §2
[17] = system: Intestine; test: Biodistribution in ddY mouse intestine at 13.2 to 20.6 kBq, iv measured at 60 mins by gamma counting analysis; assay type: ADME, organism-based; conditions: in vivo, 1 h; how it was run: as §2
[18] = system: Heart; test: Biodistribution in ddY mouse heart at 13.2 to 20.6 kBq, iv measured at 10 mins by gamma counting analysis; assay type: ADME, organism-based; conditions: in vivo; how it was run: as §2
[19] = system: Blood; test: Biodistribution in ddY mouse blood at 13.2 to 20.6 kBq, iv measured at 60 mins by gamma counting analysis; assay type: ADME, organism-based; conditions: in vivo, 1 h; how it was run: as §2
[20] = system: Brain; test: Ratio of drug level in ddY mouse brain at 13.2 to 20.6 kBq, iv measured at 2 mins to drug level in ddY mouse brain at 13.2 to 20.6 kBq, iv measured at 60 mins; assay type: ADME, organism-based; conditions: in vivo
How it was run: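 Tail-vein injection of the 125I tracer (13.2–20.6 kBq, saline with ethanol) into male 5-week-old ddY mice. The ratio is brain uptake (%ID/g) at 2 min divided by brain uptake at 60 min, from groups of 5 animals.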

[21] = system: Heart; test: Biodistribution in ddY mouse heart at 13.2 to 20.6 kBq, iv measured at 2 mins by gamma counting analysis; assay type: ADME, organism-based; conditions: in vivo; how it was run: as §2
[22] = system: Spleen; test: Biodistribution in ddY mouse spleen at 13.2 to 20.6 kBq, iv measured at 60 mins by gamma counting analysis; assay type: ADME, organism-based; conditions: in vivo, 1 h; how it was run: as §2
[23] = system: Lung; test: Biodistribution in ddY mouse lung at 13.2 to 20.6 kBq, iv measured at 10 mins by gamma counting analysis; assay type: ADME, organism-based; conditions: in vivo; how it was run: as §2
[24] = system: Lung; test: Biodistribution in ddY mouse lung at 13.2 to 20.6 kBq, iv measured at 30 mins by gamma counting analysis; assay type: ADME, organism-based; conditions: in vivo, 0.5 h; how it was run: as §2
[25] = system: Pancreas; test: Biodistribution in ddY mouse pancreas at 13.2 to 20.6 kBq, iv measured at 60 mins by gamma counting analysis; assay type: ADME, organism-based; conditions: in vivo, 1 h; how it was run: as §2
[26] = system: Kidney; test: Biodistribution in ddY mouse kidney at 13.2 to 20.6 kBq, iv measured at 10 mins by gamma counting analysis; assay type: ADME, organism-based; conditions: in vivo; how it was run: as §2
[27] = system: Pancreas; test: Biodistribution in ddY mouse pancreas at 13.2 to 20.6 kBq, iv measured at 2 mins by gamma counting analysis; assay type: ADME, organism-based; conditions: in vivo; how it was run: as §2
[28] = system: Liver; test: Biodistribution in ddY mouse liver at 13.2 to 20.6 kBq, iv measured at 30 mins by gamma counting analysis; assay type: ADME, organism-based; conditions: in vivo, 0.5 h; how it was run: as §2
[29] = system: Brain; test: Biodistribution in ddY mouse brain at 13.2 to 20.6 kBq, iv measured at 30 mins by gamma counting analysis; assay type: ADME, organism-based; conditions: in vivo, 0.5 h; how it was run: as §2
[30] = system: Intestine; test: Biodistribution in ddY mouse intestine at 13.2 to 20.6 kBq, iv measured at 2 mins by gamma counting analysis; assay type: ADME, organism-based; conditions: in vivo; how it was run: as §2
[31] = system: Kidney; test: Biodistribution in ddY mouse kidney at 13.2 to 20.6 kBq, iv measured at 30 mins by gamma counting analysis; assay type: ADME, organism-based; conditions: in vivo, 0.5 h; how it was run: as §2
[32] = system: Kidney; test: Biodistribution in ddY mouse kidney at 13.2 to 20.6 kBq, iv measured at 2 mins by gamma counting analysis; assay type: ADME, organism-based; conditions: in vivo; how it was run: as §2
[33] = system: Heart; test: Biodistribution in ddY mouse heart at 13.2 to 20.6 kBq, iv measured at 30 mins by gamma counting analysis; assay type: ADME, organism-based; conditions: in vivo, 0.5 h; how it was run: as §2
[34] = system: Stomach; test: Biodistribution in ddY mouse stomach at 13.2 to 20.6 kBq, iv measured per organ at 2 mins by gamma counting analysis; assay type: ADME, organism-based; conditions: in vivo; how it was run: as §3
[35] = system: Blood; test: Biodistribution in ddY mouse blood at 13.2 to 20.6 kBq, iv measured at 2 mins by gamma counting analysis; assay type: ADME, organism-based; conditions: in vivo; how it was run: as §2
[36] = system: Kidney; test: Biodistribution in ddY mouse kidney at 13.2 to 20.6 kBq, iv measured at 60 mins by gamma counting analysis; assay type: ADME, organism-based; conditions: in vivo, 1 h; how it was run: as §2
[37] = system: Lung; test: Biodistribution in ddY mouse lung at 13.2 to 20.6 kBq, iv measured at 2 mins by gamma counting analysis; assay type: ADME, organism-based; conditions: in vivo; how it was run: as §2
[38] = system: Lung; test: Biodistribution in ddY mouse lung at 13.2 to 20.6 kBq, iv measured at 60 mins by gamma counting analysis; assay type: ADME, organism-based; conditions: in vivo, 1 h; how it was run: as §2
[39] = system: Brain; test: Biodistribution in ddY mouse brain at 13.2 to 20.6 kBq, iv measured at 2 mins by gamma counting analysis; assay type: ADME, organism-based; conditions: in vivo; how it was run: as §2
[40] = system: Pancreas; test: Biodistribution in ddY mouse pancreas at 13.2 to 20.6 kBq, iv measured at 30 mins by gamma counting analysis; assay type: ADME, organism-based; conditions: in vivo, 0.5 h; how it was run: as §2
[41] = system: Stomach; test: Biodistribution in ddY mouse stomach at 13.2 to 20.6 kBq, iv measured per organ at 60 mins by gamma counting analysis; assay type: ADME, organism-based; conditions: in vivo, 1 h; how it was run: as §3
[42] = system: Stomach; test: Biodistribution in ddY mouse stomach at 13.2 to 20.6 kBq, iv measured per organ at 30 mins by gamma counting analysis; assay type: ADME, organism-based; conditions: in vivo, 0.5 h; how it was run: as §3
[43] = system: Intestine; test: Biodistribution in ddY mouse intestine at 13.2 to 20.6 kBq, iv measured at 30 mins by gamma counting analysis; assay type: ADME, organism-based; conditions: in vivo, 0.5 h; how it was run: as §2
[44] = system: Heart; test: Biodistribution in ddY mouse heart at 13.2 to 20.6 kBq, iv measured at 60 mins by gamma counting analysis; assay type: ADME, organism-based; conditions: in vivo, 1 h; how it was run: as §2
[45] = system: Pancreas; test: Biodistribution in ddY mouse pancreas at 13.2 to 20.6 kBq, iv measured at 10 mins by gamma counting analysis; assay type: ADME, organism-based; conditions: in vivo; how it was run: as §2

Sequence of Microtubule-associated protein tau (P10636 whole entry): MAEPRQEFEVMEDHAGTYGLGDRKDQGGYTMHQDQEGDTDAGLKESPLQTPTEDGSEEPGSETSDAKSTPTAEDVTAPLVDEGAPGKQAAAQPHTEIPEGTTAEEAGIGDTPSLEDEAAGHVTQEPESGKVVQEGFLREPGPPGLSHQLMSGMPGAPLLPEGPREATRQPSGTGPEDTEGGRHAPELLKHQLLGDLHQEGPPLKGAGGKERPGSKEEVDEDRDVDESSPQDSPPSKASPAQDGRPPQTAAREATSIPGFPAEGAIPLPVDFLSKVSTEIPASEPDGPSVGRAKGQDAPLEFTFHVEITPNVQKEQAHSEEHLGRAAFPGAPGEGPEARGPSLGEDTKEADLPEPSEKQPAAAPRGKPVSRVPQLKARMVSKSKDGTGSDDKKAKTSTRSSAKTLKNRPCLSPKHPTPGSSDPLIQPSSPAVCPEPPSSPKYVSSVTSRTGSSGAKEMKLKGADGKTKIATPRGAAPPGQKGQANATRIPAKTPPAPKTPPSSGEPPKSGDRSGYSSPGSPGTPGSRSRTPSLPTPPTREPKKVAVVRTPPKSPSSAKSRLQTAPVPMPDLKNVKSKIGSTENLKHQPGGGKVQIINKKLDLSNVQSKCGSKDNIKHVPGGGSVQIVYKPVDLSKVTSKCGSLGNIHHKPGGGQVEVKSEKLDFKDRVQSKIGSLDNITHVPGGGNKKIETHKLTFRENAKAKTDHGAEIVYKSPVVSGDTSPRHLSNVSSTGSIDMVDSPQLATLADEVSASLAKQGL
Sequence of Amyloid-beta precursor protein (P05067 whole entry): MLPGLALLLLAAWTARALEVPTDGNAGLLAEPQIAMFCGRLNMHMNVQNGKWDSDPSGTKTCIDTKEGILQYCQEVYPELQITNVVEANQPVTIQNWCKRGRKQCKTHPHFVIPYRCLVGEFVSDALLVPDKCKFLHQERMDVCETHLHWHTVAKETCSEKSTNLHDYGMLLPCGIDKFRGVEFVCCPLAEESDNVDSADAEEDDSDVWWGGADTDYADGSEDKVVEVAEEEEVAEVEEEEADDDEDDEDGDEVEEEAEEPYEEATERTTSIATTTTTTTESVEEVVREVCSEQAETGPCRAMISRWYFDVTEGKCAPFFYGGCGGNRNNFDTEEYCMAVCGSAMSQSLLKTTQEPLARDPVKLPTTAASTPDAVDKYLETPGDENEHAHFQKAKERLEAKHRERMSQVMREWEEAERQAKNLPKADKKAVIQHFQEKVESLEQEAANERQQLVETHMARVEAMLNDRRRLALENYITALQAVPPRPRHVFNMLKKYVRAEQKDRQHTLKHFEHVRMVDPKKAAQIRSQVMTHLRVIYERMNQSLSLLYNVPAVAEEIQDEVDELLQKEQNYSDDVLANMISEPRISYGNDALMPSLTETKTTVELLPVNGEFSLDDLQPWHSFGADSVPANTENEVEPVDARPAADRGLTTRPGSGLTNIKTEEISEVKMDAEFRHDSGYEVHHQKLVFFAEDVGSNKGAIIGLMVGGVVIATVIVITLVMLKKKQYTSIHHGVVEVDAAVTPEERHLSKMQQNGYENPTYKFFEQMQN

Nc1ccc(/C=C/c2nc3ccc(I)cc3[nH]2)cc1
Kd [1]: 2.36 µM
Selectivity ratio [2]: 0.38
Kd [3]: 0.9 µM

Nc1ccc(/C=C/c2nc3ccc([125I])cc3[nH]2)cc1
Drug uptake [4]: 0.12 % ID/g
Drug uptake [5]: 15.6 % ID/g
Drug uptake [6]: 13.7 % ID/g
Drug uptake [7]: 2.72 % ID/g
logP at 2 min [8]: 1.88
Drug uptake [9]: 1.4 % ID/g
Drug uptake [10]: 4.13 %ID
Drug uptake [11]: 29.9 % ID/g
Drug uptake [12]: 2.71 % ID/g
Drug uptake [13]: 1.57 % ID/g
Drug uptake [14]: 5.5 % ID/g
Drug uptake [15]: 29.4 % ID/g
Drug uptake [16]: 4.87 % ID/g
Drug uptake [17]: 27.4 % ID/g
Drug uptake [18]: 2.84 % ID/g
Drug uptake [19]: 1.24 % ID/g
Ratio [20]: 26.7
Drug uptake [21]: 8.31 % ID/g
Drug uptake [22]: 2.46 % ID/g
Drug uptake [23]: 3.55 % ID/g
Drug uptake [24]: 1.62 % ID/g
Drug uptake [25]: 1.43 % ID/g
Drug uptake [26]: 5.04 % ID/g
Drug uptake [27]: 4.99 % ID/g
Drug uptake [28]: 19.3 % ID/g
Drug uptake [29]: 0.26 % ID/g
Drug uptake [30]: 4.09 % ID/g
Drug uptake [31]: 2.54 % ID/g
Drug uptake [32]: 10.6 % ID/g
Drug uptake [33]: 1.48 % ID/g
Drug uptake [34]: 1.7 %ID
Drug uptake [35]: 5.94 % ID/g
Drug uptake [36]: 3.25 % ID/g
Drug uptake [37]: 9.09 % ID/g
Drug uptake [38]: 1.44 % ID/g
Drug uptake [39]: 3.2 % ID/g
Drug uptake [40]: 0.69 % ID/g
Drug uptake [41]: 4.37 %ID
Drug uptake [42]: 3.6 %ID
Drug uptake [43]: 22.1 % ID/g
Drug uptake [44]: 1.13 % ID/g
Drug uptake [45]: 1.93 % ID/g
